Data: paper PMC6174986 (Journal of Clinical Pharmacology, 2018)
Read-outs that look alike come from different tables or passages of the source. Values belong to the compound of their own block, whether it stands above or below them.

What was measured:
[1] = Population pharmacokinetic analysis of asunaprevir plasma concentrations; assay type: in vivo, human
In short: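 Japanese adults ≥20 y with chronic genotype 1 HCV (compensated cirrhosis allowed), from 2 clinical studies; oral 200 or 600 mg twice-daily tablet or 100 mg twice-daily soft-gel. Plasma by validated LC-MS/MS; below-LLOQ excluded. One-compartment, first-order absorption; log-normal IIV on CL/F, V/F; additive log-scale residual. Backward elimination (P < .001); bootstrap 95% CIs; 5th/95th covariate percentiles versus typical.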

[2] = healthy Japanese volunteers, within the dose range studied; cited from earlier work
[3] = system: P‐glycoprotein transporter; conditions: cited from earlier work
[4] = system: cytochrome P450 (CYP) 3A4; conditions: cited from earlier work
CYP2D6 = conditions: asunaprevir; cited from earlier work
[5] = system: organic anion transporting polypeptide(OATP); conditions: asunaprevir; cited from earlier work
[6] = mild impairment (Child‐Pugh class A cirrhosis); cited from earlier work
[7] = tablet formulation used in phase 1/2 studies; cited from earlier work
[8] = cited from earlier work
[9] = Population pharmacokinetic analysis of daclatasvir plasma concentrations; assay type: in vivo, human
In short: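 Japanese adults ≥ 20 years with chronic HCV genotype 1 (compensated cirrhosis allowed) from 4 clinical studies; oral 10 or 60 mg once daily, with asunaprevir or pegIFN/RBV. Plasma levels by validated LC‑MS/MS; below‑LLOQ samples excluded. Nonlinear mixed‑effects model: log‑normal interindividual variability, log‑transform‑both‑sides residual error, backward covariate elimination (P < .001), bootstrap 95% CIs.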

[10] = cited from earlier work; remark: listed apart in the source
[11] = cited from earlier work; remark: listed apart in the source
[12] = final popPK model, Japanese HCV subjects

Impact of OATP1B1 haplotypes (4 categories) on CL/F ([1]; covariate analysis, Japanese population): did not show statistical significance | CL/F for cirrhotic subjects relative to subjects without cirrhosis ([1]; final model, printed as fold lower): 0.65 fold | Interindividual variability of CL/F ([1]; final popPK model): 41.5% | Interindividual variability of V/F ([1]; final popPK model): 93.4% | Ka (absorption rate constant), θ3 [1, 12]: 0.228 h^‐1 | V/F (apparent volume of central compartment), θ2 ([1]; final popPK model, Japanese HCV subjects, phase 2 tablet reference): 75.1 L
Compound: C=C[C@@H]1C[C@]1(NC(=O)[C@@H]1C[C@@H](Oc2ncc(OC)c3ccc(Cl)cc23)CN1C(=O)[C@@H](NC(=O)OC(C)(C)C)C(C)(C)C)C(=O)NS(=O)(=O)C1CC1 [asunaprevir, Asunaprevir]
CL/F at 5th percentile of time‐varying AST compared with the median baseline AST ([1]; final model, AST at last PK sampling point 16 U/L, higher): 1.57 fold | CL/F at 5th percentile of baseline AST relative to median baseline AST of 52 U/L ([1]; final model, baseline AST 22 U/L, higher): 1.67 fold | Dose‐exposure relationship [2]: generally increased dose‐proportionally | Interaction with p‐glycoprotein ([3]; asunaprevir): weak inhibitor | Interaction with CYP3A4 ([4]; asunaprevir): weak inducer and sensitive substrate | Interaction with CYP2D6 (CYP2D6): moderate inhibitor | Interaction with OATP‐mediated uptake transport [5]: weak inhibitor and sensitive substrate | Steady‐state exposures [6]: not changed | Food effect [7]: Significant food effects | Observed AUC ([8]; AI447017, phase 2 study, 200‐mg tablet formulation): 2950 ng·h/mL | Observed AUC ([8]; AI447026, phase 3 study, 100‐mg soft‐gel capsule): 2155 ng·h/mL

Compound: COC(=O)N[C@H](C(=O)N1CCC[C@H]1c1nc(-c2ccc(-c3ccc(-c4c[nH]c([C@@H]5CCCN5C(=O)[C@@H](NC(=O)OC)C(C)C)n4)cc3)cc2)c[nH]1)C(C)C [daclatasvir, Daclatasvir]
Interindividual variability of CL/F ([9]; base popPK model): 39.7% | Interindividual variability of V/F ([9]; base popPK model): 40.7% | Effect of cirrhosis status and ALT/AST levels on CL/F ([9]; covariate analysis): not identified as significant covariates | CL/F reduction, women relative to men ([9]; final model): approximately 10% | V/F lower than at median (reference) body weight of 56 kg ([9]; final model, 5th percentile of baseline body weight, 42.8 kg): ~15% | V/F higher than at median (reference) body weight of 56 kg ([9]; final model, 95th percentile of baseline body weight, 78 kg): ~22% | Interindividual variability of CL/F ([9]; final popPK model): 39.4% | Interindividual variability of Ka ([9]; final popPK model): 86.9% | Interindividual variability of V/F ([9]; final popPK model): 38.1% | Random effect CL/F: V/F, ω1,2, covariance (correlation) ([9]; final popPK model): 0.141 (0.941) | Ka (absorption rate constant), θ3 [9, 12]: 0.865 h^‐1 | V/F (apparent volume of central compartment), θ2 ([9]; final popPK model, Japanese HCV subjects, reference BBWT 56 kg): 64.2 L | V/F ∼BBWT (baseline body weight) covariate coefficient, θ14 ([9]; final popPK model, reference 56 kg): 0.605 | CL/F ∼BCRCL (baseline creatinine clearance) covariate coefficient, θ10 ([9]; final popPK model, reference 86.48 mL/min): 0.235 | Dose‐exposure relationship [2]: generally linear | Excreted via feces in an unchanged form [10]: ~88% | Renal elimination [10]: ~7 % of dose | Interaction with P‐glycoprotein transporter ([3]; daclatasvir): substrate and inhibitor | Effects on levels of the sensitive CYP3A probe midazolam in plasma ([4]; daclatasvir): minimal effects | Interaction with CYP3A4 ([4]; daclatasvir): substrate and weak inducer | Association between exposure and degree of hepatic impairment or biochemical/serological markers of liver dysfunction [11]: no obvious association
